Published values from different studies.
Protocols differ between the studies behind these lines.
HTR1D: 5-hydroxytryptamine receptor 1D (HTR1D, Homo sapiens, UniProt P28221)
ALOX5: Polyunsaturated fatty acid 5-lipoxygenase (ALOX5, Homo sapiens, UniProt P09917)

The Ki of `OC(c1ccc(F)cc1)C(F)(F)CCN1CCC(O)(c2ccc(Cl)cc2)CC1` (racemic) is reported as 4.88 µM (HTR1D; cell-free assay, radioligand).
With `CC(C)S[C@@H]1O[C@H](CO)[C@H](O)[C@H](O)[C@H]1O` the Ki was 36 µM (Beta-galactosidase (lacZ, Escherichia coli K-12, UniProt P00722); enzyme activity, inhibitor, fluorescence).
`Fc1ccc2onc(C3CCNCC3)c2c1` gave a Ki of greater than 10 µM (Sodium-dependent serotonin transporter (Slc6a4, Rattus norvegicus, UniProt P31652); ligand displacement, radioligand).
For `COc1ccccc1N1CCN(Cc2coc3ccc(C)cc3c2=O)CC1`, the Ki was 0.464 µM (HTR1D; ligand displacement, radioligand).
The Ki of `C[C@H](N)Cn1ncc2ccc3c(c21)CCCO3` is reported as 6.9 µM (HTR1D; ligand displacement, radioligand).
`COc1cc(Nc2ncc(F)c(Nc3ccc4c(n3)NC(=O)C(C)(C)O4)n2)cc(OC)c1OC` gave an IC50 of 5.01 µM (ALOX5; enzyme activity, inhibitor).
`O=C(CCCCCCNC(=O)c1cnc(N(c2ccccc2)c2ccccc2)nc1)NO` has an EC50 of roughly 7.5 µM (ATP-dependent translocase ABCB1 (ABCB1, Homo sapiens, UniProt P08183); ATPase activity, activator; cell membranes).
The Ki of `Cc1cccc(N2CCN(Cc3coc4ccc(Cl)cc4c3=O)CC2)c1C` is reported as 0.546 µM (HTR1D; ligand displacement, radioligand).
`C[C@H](NC(=O)[C@@H](CCC(=O)O)NC(=O)CN1CCN(CC(=O)O)CCN(CC(=O)O)CCN(CC(=O)O)CC1)C(=O)N[C@@H](Cc1ccc(O)cc1)C(=O)NCC(=O)N[C@@H](Cc1c[nH]c2ccccc12)C(=O)N[C@H](C(=O)N[C@@H](CC(=O)O)C(=O)N[C@@H](Cc1cccc2ccccc12)C(N)=O)c1ccccc1` gave an IC50 of 0.0568 µM (Gastrin/cholecystokinin type B receptor (Rattus norvegicus, UniProt P30553); ligand displacement, radioligand).
For `CC[C@H]1NC(=O)[C@@H]2CSC(=N2)[C@H](Cc2ccccc2)N(C)C(=O)[C@@H]2CCCN2C(=O)[C@H](C(C)C)N(C)C(=O)[C@H](Cc2ccccc2)OC(=O)[C@H](C)[C@@H](C)NC(=O)[C@@H]([C@@H](C)O)NC(=O)[C@@H](CC(C)C)N(C)C(=O)[C@@H]2CSC1=N2`, the IC50 was 6.41 µM (Dipeptidyl peptidase 8 (Homo sapiens, UniProt Q6V1X1); enzyme activity, inhibitor).
`COc1ccccc1N1CCN(Cc2coc3c(Cl)cc(Cl)cc3c2=O)CC1` gave a Ki of 2.06 µM (HTR1D; ligand displacement, radioligand).
The IC50 of `CCCCCc1cc(O)c2c(c1)OC(C)(CCC=C(C)C)C=C2` (stereo not shown) is reported as 1.6 µM (ALOX5; enzyme activity, inhibitor).
For `CC(C)Cc1ccc([C@@H](C)C(=O)O)cc1`, the IC50 was roughly 6000 µM (Histone acetyltransferase KAT2B (KAT2B, Homo sapiens, UniProt Q92831); enzyme activity, inhibitor, mobility shift).
The Ki of `C[C@]12CCc3c(ccc4cc(O)ccc34)[C@@H]1CCC2=O` is reported as 5 µM (ksi (Comamonas testosteroni, UniProt P00947); enzyme activity, inhibitor, absorbance).
`CCOc1ccccc1N1CCN(Cc2coc3ccccc3c2=O)CC1` has a Ki of 0.633 µM (HTR1D; ligand displacement, radioligand).
With `CC(C)[C@H](NC(=O)[C@H](CCCNC(=N)N)NC(=O)N[C@@H](Cc1ccccc1)C(=O)O)C(=O)N[C@H](C=O)CCCNC(=N)N` the IC50 was 0.38 µM (Transmembrane protease serine 2 (TMPRSS2, Homo sapiens, UniProt O15393); enzyme activity, inhibitor, fluorescence; pH 8).
